This is an account of results in ChEMBL document CHEMBL4673204, “Rational Design of Cyclic Peptide Inhibitors of U2AF Homology Motif (UHM) Domains To Modulate Pre-mRNA Splicing” (J Med Chem, 2016).

Assay [1] deals with T1, Splicing factor 45 (Homo sapiens, UniProt Q96I25).
T1 sequence (Q96I25 whole entry): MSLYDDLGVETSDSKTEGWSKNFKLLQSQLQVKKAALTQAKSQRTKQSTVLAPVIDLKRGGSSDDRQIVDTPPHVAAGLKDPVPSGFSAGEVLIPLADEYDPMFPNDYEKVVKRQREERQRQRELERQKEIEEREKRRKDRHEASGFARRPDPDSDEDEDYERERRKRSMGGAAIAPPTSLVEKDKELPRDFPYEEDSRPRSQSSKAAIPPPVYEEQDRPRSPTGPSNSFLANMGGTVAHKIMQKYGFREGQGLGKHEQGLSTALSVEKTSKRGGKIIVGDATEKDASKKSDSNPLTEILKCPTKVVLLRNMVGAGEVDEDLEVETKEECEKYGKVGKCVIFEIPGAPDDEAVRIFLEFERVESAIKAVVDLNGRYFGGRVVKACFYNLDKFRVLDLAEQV
Kind of assay: Binding affinity to His-Z-tagged SPF45 (unknown origin) UHM domain expressed in Escherichia coli BL21 (DE3) cells by ITC analysis. The method in brief: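 SPF45 UHM domain expressed in BL21 (DE3) as His-Ztag fusion (0.5 mM IPTG, overnight at 20 °C), then Ni-NTA, TEV cleavage of tag, ion exchange and size exclusion. ITC: 5–20 μM protein in cell titrated with 10-fold concentrated peptide, 1.5 μL injections. One-site binding fit; errors are SD of fitting errors by error propagation.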
Background: Isothermal titration calorimetry measures the heat released or taken up as one component is titrated into another.

For assay [2], the species on record is Homo sapiens. Kind of assay: Selectivity index, ratio of Kd for U2AF65 UHM domain to Kd for His-Z-tagged SPF45 (unknown origin) UHM domain.
Assay [3] deals with T2, Splicing factor 45 (Homo sapiens) (UniProt Q96I25).
T2 sequence (whole entry): T1 sequence (Q96I25 whole entry)
Nature of the assay: Inhibition of SPF45-mediated splicing in human HeLa nuclear extracts assessed as reduction in complex A formation during spliceosome-assembly at 25 to 500 uM incubated for 20 mins before addition of IgM pre-mRNA as the splicing substrate by agarose gel electrophoresis. In kind it is tissue-based. The settings on record: dose 25-500 µM. The gist of the method:
(§1)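 Peptide added to 25–500 μM final and held 20 min on ice before pre-mRNA. Spliced product normalized to the no-peptide control; SD from two independent experiments. Complex formation read by agarose gel electrophoresis.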

Assay [4] addresses T2, Splicing factor 45 (Homo sapiens). Nature of the assay: Inhibition of SPF45-mediated splicing in human HeLa nuclear extracts assessed as reduction in splicing products formation at 500 uM incubated for 20 mins before addition of IgM pre-mRNA as the splicing substrate by agarose gel electrophoresis. The method in brief: as §1
For assay [5] the target is unchanged. Nature of the assay: Inhibition of SPF45-mediated splicing in human HeLa nuclear extracts assessed as splicing products formation at 25 to 500 uM incubated for 20 mins before addition of IgM pre-mRNA as the splicing substrate by agarose gel electrophoresis. Details: scale not given: the % may be the effect or the level left. The settings on record: dose 25-500 µM. The method in brief: as §1

Each structure is given as a SMILES string. Active and inactive are the calls of the source. The rule behind the calls is not given here. Peptide text beside a SMILES is read from it.

The term Kd denotes the constant that tells how readily two partners part at equilibrium. In turn, `N=C(N)NCCC[C@@H]1NC(=O)[C@H](CO)NC(=O)[C@H](N)CCCCNC(=O)CC[C@H](C(=O)N[C@@H](Cc2cnc[nH]2)C(=O)O)NC(=O)[C@H](CC(=O)O)NC(=O)[C@H](Cc2c[nH]c3ccccc23)NC1=O` returned a Kd in assay [1] of 960 nM. `N=C(N)NCCC[C@@H]1NC(=O)[C@H](CO)NC(=O)[C@H](N)CCCCNC(=O)CC[C@H](C(=O)NC(CCCCN=C(N)N)C(=O)O)NC(=O)[C@H](CC(=O)O)NC(=O)[C@H](Cc2c[nH]c3ccccc23)NC1=O` (some centres undefined): in assay [1], the Kd is 750 nM. In assay [1], `N=C(N)NCCC[C@H](NC(=O)[C@H](CO)NC(=O)[C@@H](N)CCCCN)C(=O)N[C@@H](Cc1c[nH]c2ccccc12)C(=O)N[C@@H](CC(=O)O)C(=O)N[C@@H](CCC(=O)O)C(=O)O` (H-KSRWDE-OH) returned a Kd of 15700 nM. In assay [2], the Ratio was 9. In assay [1], `N=C(N)NCCC[C@@H]1NC(=O)[C@H](CO)NC(=O)[C@H](N)CCCCNC(=O)CC[C@H](C(=O)O)NC(=O)[C@H](CC(=O)O)NC(=O)[C@H](Cc2c[nH]c3ccccc23)NC1=O` had a dissociation constant (Kd) of 1400 nM. On the same count and under the same terms, the same measure for `N=C(N)NCCC[C@@H]1NC(=O)[C@H](CO)NC(=O)[C@H](N)CCCCNC(=O)CC[C@H](C(=O)N[C@@H](Cc2ccc(O)cc2)C(=O)O)NC(=O)[C@H](CC(=O)O)NC(=O)[C@H](Cc2c[nH]c3ccccc23)NC1=O`: 1850 nM. The molecule `N=C(N)NCCC[C@@H]1NC(=O)[C@H](CO)NC(=O)[C@H](N)CCCCNC(=O)CC[C@H](C(=O)N[C@@H](CCCCN)C(=O)O)NC(=O)[C@H](CC(=O)O)NC(=O)[C@H](Cc2c[nH]c3ccccc23)NC1=O` yielded a Kd in assay [1] of 180 nM. The inhibition result in assay [3] and in assay [4] was “Active” each time. Besides, the Activity in assay [5] was found to be 29%. Also, the Ratio in assay [2] amounted to 270.

As to `CN1CCCC[C@@H](N)C(=O)N[C@@H](CO)C(=O)N[C@@H](CCCNC(=N)N)C(=O)N[C@@H](Cc2c[nH]c3ccccc23)C(=O)N[C@@H](CC(=O)O)C(=O)N[C@@H](C(=O)N[C@@H](CCCCN)C(=O)O)CCC1=O`, the Kd in assay [1] turned out to be 1260 nM. The same measure, in the same setting: the same measure for `N=C(N)NCCC[C@@H]1NC(=O)[C@H](CO)NC(=O)[C@H](N)CCCCNC(=O)CC[C@H](C(=O)N[C@@H](Cc2c[nH]c3ccccc23)C(=O)O)NC(=O)[C@H](CC(=O)O)NC(=O)[C@H](Cc2c[nH]c3ccccc23)NC1=O`: 800 nM; for `N=C(N)NCCC[C@H](NC(=O)[C@H]1CCC(=O)NCCCC[C@@H](N)C(=O)N[C@@H](CO)C(=O)N[C@@H](CCCNC(=N)N)C(=O)N[C@@H](Cc2c[nH]c3ccccc23)C(=O)N[C@@H](CC(=O)O)C(=O)N1)C(=O)O`: 510 nM.
